# Ba/F3 V617F tox: reduce viability of Ba/F3 cells dependent on JAK2V617F | Ba/F3 EpoR-JAK2V617F viability, ATP luminescence | inhibition, % at 5.6 µM | 220,000 compounds, 1.1% hits;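 active = inhibition above the campaign mean plus 3 SD over all tested compounds, cut at about 24% in these data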;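 note: cytokine-independent growth of Ba/F3 cells driven by EpoR plus mutant JAK2; 0% = DMSO-treated cells and 100% = JAK inhibitor I control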
# MT stabilize HCS: microtubule stabilization, imaging screen. HeLa tubulin immunostaining HCS, 24 h; share of cells brighter than vehicle mean+2SD. % tubulin-high responders, % at 10 µM. 200,000 compounds, 0.83% hits;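 active = plate Z-score above 3 for both tubulin-high and condensed-nucleus cell shares, with cell loss under 80%, at 10 µM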;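 note: anti alpha tubulin signal scored within the nucleus-defined area of each cell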
# bCat nuc transl: beta-catenin nuclear translocation modulation. HeLa beta-catenin nuclear translocation, immunofluorescence imaging. nuclear translocation activity, % at 5 µM. 190,000 compounds, 0.3% hits. AID 1665;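 active = nuclear translocation activity above 50% at 5 µM, with a well cell count of 50 or more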;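 note: per-cell ratio of nuclear to cytoplasmic median beta-catenin stain intensity; plate controls were DMSO negative control for no effect and GSK-3 inhibitor IX positive control for full effect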
#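 assay system = human HeLa cells, endogenous beta-catenin | times = compound treatment 24 h, 37°C, 5% CO2 | detection = Anti-beta-catenin immunofluorescence on PFA-fixed, Triton-permeabilized cells, DAPI nuclei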
# KLF5 inhibitor: suppresses KLF5 promoter-driven expression; 290,000 compounds, 0.23% hits; DLD-1 KLF5 promoter-luciferase reporter, luminescence; inhibition, % at 5 µM; AID 1700;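 active = inhibition above a per-plate limit of that plate's mean compound inhibition plus 3 SD, cut at about 60% in these data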;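 note: 0% = DMSO wells and 100% = LY294002 at 200 µM; higher means less KLF5 promoter-driven luciferase light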
# BaF3 parental: counter-screen for JAK2V617F inhibitors: parental Ba/F3 viability inhibitors | CellTiter-Glo ATP luminescence | inhibition, % at 5.6 µM | 220,000 compounds, 1.1% hits;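 active = inhibition above a per-campaign cutoff, the mean inhibition of all tested compounds plus 3 SD, cut at about 27% in these data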;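 note: 0% = DMSO wells and 100% = JAK Inhibitor I control wells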
# IEC-6 tox: counter-screen for KLF5 inhibitors: cytotoxicity in IEC-6 cells. 290,000 compounds, 0.78% hits. AID 1825. inhibition, % at 5 µM. IEC-6 cytotoxicity, luminescence viability;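 note: 0% = plate median of test compound wells and 100% = cytotoxic reference compound wells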
# IEC-6 cytotox cf: confirmation of cytotoxic compounds in rat IEC-6 intestinal epithelial cells. shares compounds with IEC-6 tox. IEC-6 rat intestinal epithelial viability, luminescence. inhibition, % at 5 µM. 1,900 compounds, 63% hits. AID 1907;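 note: 0% = vehicle and 100% = reference cytotoxic drug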
# An asterisk follows results filed as active; · = no result shown. Only some compounds are listed: those with a hit (about 2.1% of all), similar ones and a draw of the others. Cut-off read from the data, not from the text of the source, unless noted: active = inhibition above about 22%; inactive = the rest.
SMILES,Ba/F3 V617F tox,MT stabilize HCS,bCat nuc transl,KLF5 inhibitor,BaF3 parental,IEC-6 tox,IEC-6 cytotox cf
O=C(NCc1cccnc1)C1CC(=O)N(CCc2ccccc2)C1 (configuration not stated),2,4,·,-1,3,2,·
COc1ccc(-c2cc(C(=O)N3CCN(c4ccccc4)CC3)c3ccccc3n2)cc1,2,17*,113*,-5,10,28*,6
NS(=O)(=O)c1ccc(N=Nc2c(O)ccc3ccccc23)cc1,2,4,1,-49,9,4,·
COc1cccc(N=Nc2ccc(O)c3ncccc23)c1,·,·,·,27,·,30*,11
CCOc1ccccc1N1CCN(Cc2cnc(-c3ccccc3)[nH]2)CC1,2,·,-1,-34,-2,2,·
O=C(Nc1nc2ccccc2s1)c1ccc([N+](=O)[O-])o1,·,·,·,-35,·,86*,30*
COc1ccc(S(=O)(=O)NCC2CCCN(Cc3cccnc3)C2)cc1 (configuration not stated),-2,3,-2,-4,4,-3,·
Cc1ccccc1NC(=O)c1cccc(NC(=O)c2ccco2)c1,·,·,·,-7,·,0,·
Clc1cccc(Cl)c1/C=C/c1ccn[nH]1,·,·,·,-59,·,27*,9
COc1ccc(OC)c(CNC(=O)CCCn2ccc3cc(S(=O)(=O)N4CCCC4)ccc32)c1,·,·,·,-12,·,-7,·
CCN(CCC(=O)Nc1cc([N+](=O)[O-])ccc1OC)Cc1ccccc1,0,3,-1,-16,3,-5,·
CC1=Nc2cc(C(=O)NCC3CCCO3)ccc2Sc2ccc(C)cc21 (configuration not stated),·,·,·,61,·,79*,53*
COc1ccc(C(=O)NN(C)c2nc(-c3ccccc3)nnc2C(F)(F)F)cc1,4,3,1,1,12,-3,·
CC(=O)Nc1ccccc1NC(=O)CN(C)S(=O)(=O)c1ccc(C)cc1,0,2,·,-1,7,-4,·
O=C(Nc1ccccc1)Nc1ccc(-n2ccc(C(F)(F)F)n2)cc1,58*,·,0,-138,63*,22*,23*
COc1ccc(C(=O)Nc2ccc(/C(C)=N/NC(=O)c3ccccc3O)cc2)cc1OC,1,4,-4,-96,7,2,·
O=C(COC(=O)COc1cccc(Br)c1)Nc1c(Cl)cccc1Cl,0,4,·,-15,3,-2,·
Cc1ccc2[nH]c(C(=O)N/N=C/c3ccc([N+](=O)[O-])cc3)c(C)c2c1,·,·,·,32,·,34*,26*
O=C(Nc1nnc(-c2ccc(F)cc2)o1)c1ccc(S(=O)(=O)N2CCOCC2)cc1,·,·,·,59,·,40*,13
O=C(/C=C/c1ccco1)NCC1COc2ccccc2O1 (configuration not stated),-5,·,0,-6,-1,-2,·
CCC(NC(=O)Nc1nnc(C(F)(F)F)s1)(C(F)(F)F)C(F)(F)F,98*,4,5,-9,89*,26*,92*
O=C(Oc1ccccc1-c1nnco1)c1ccc(Cl)cc1,4,1,1,-9,5,33*,-6
CCN(C(=O)CSc1nnc2nc(C)cc(C)n12)c1ccccc1,1,3,0,-16,0,1,·
C=CCOc1c(Cl)cc(CNc2ccc(C)c(Cl)c2)cc1OC,77*,18*,146*,50,77*,50*,51*
COc1ccc2oc(-c3ccccc3[N+](=O)[O-])cc(=O)c2c1,65*,16*,18,-28,53*,44*,48*
CC(=O)CSc1ccc(-c2nc3ccccc3[nH]2)cn1,·,·,·,-13,·,20,·
Cc1cc(/C=N/NC(=O)C(=O)NCc2ccccn2)c(C)n1-c1ccccc1,4,2,1,2,3,4,·
OC1(c2cccs2)CN(c2ccccc2)C2=[N+]1CCCC2 (configuration not stated),0,6,-1,-28,8,-1,·
Cc1cc(N)n2ncc(-c3ccc(Cl)cc3)c2n1,1,3,4,-21,-2,25*,26*
